# Source: ChEMBL document CHEMBL2434897, “Synthesis of 15-methylene-eburnamonine from (+)-vincamine, evaluation of anticancer activity, and investigation of mechanism of action by quantitative NMR” (Bioorg Med Chem Lett, 2013)
# Assays:
# RPMI-8226 = assay: Cytotoxicity against human RPMI8226 cells after 96 hrs by MTS assay; type: functional, cell-based; conditions: RPMI-8226, 96 h
# Outline: (§1)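 Cells kept in RPMI-1640 with 10% FBS and 1% penicillin/streptomycin at 37 °C under humidified 5% CO2. Seeded at 25,000 cells/well (KMS-12BM, RPMI-8226, U266) or 5000 cells/well (LNCaP), then exposed to graded drug concentrations or DMSO vehicle for 96 h. MTS read-out at OD 492 nm. LC50 from four-parameter logistic fit of log-transformed, vehicle-normalized OD; ≥3 independent experiments in triplicate.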
# [1] = Cytotoxicity against human KMS-12-BM cells after 96 hrs by MTS assay; type: functional, cell-based; outline: as §1
# LNCaP = assay: Cytotoxicity against human LNCAP cells after 96 hrs by MTS assay; type: functional, cell-based; outline: as §1
# MDA-MB-231 = assay: Cytotoxicity against human MDA-MB-231 cells after 96 hrs by MTS assay; type: functional, cell-based; conditions: MDA-MB-231, 96 h
# [2] = Cytotoxicity against human FnMSC cells after 96 hrs by MTS assay; type: cell-based; conditions: read-out: LC50
# U-266 = assay: Cytotoxicity against human U266 cells after 96 hrs by MTS assay; type: functional, cell-based; conditions: U-266, 96 h; outline: as §1
SMILES,LC50 (RPMI-8226) [µM],LC50 [1] [µM],LC50 (LNCaP) [µM],LC50 (MDA-MB-231) [µM],CC50 at 96 h [2] [µM],LC50 (U-266) [µM]
C=C1C(=O)n2c3c(c4ccccc42)CCN2CCC[C@]1(CC)[C@@H]32,12.2,4,9.5,14.1,16.7,4.3
CC[C@]12CCCN3CCc4c(n(c5ccccc45)C(=O)C1)[C@@H]32 [VINBURNINE],> 100,> 100,> 100,41.8,–,> 100
